Experimental data published in PMC6605684 (The Journal of General Physiology, 2019).
Several values for one entry are separate records, joined by “and”; a condition that tells them apart may be missing. Identical values can stand only once. Entries after “also recorded” stand apart in the source; their conditions may differ.

Legend:
[1] = biological target: WT-mCFTR (Mus musculus, UniProt P26361); assay: Inside-out patch-clamp of CFTR currents in transfected CHO cells; format: cell-based; details: 2 mM ATP
Summary of the method: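 Mouse CFTR expressed in CHO cells; inside-out patches. Phosphorylated channels opened by 2 mM ATP before the potentiator was applied (one potentiator at 200 nM). 5 µM CFTRinh-172 added at the end of each recording for baseline.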

[2] = biological target: F312A-CFTR (Homo sapiens, UniProt P13569, F312A); assay: Inside-out patch-clamp of CFTR currents in transfected CHO cells; format: cell-based; details: for ΔΔG: vs WT
[3] = biological target: S182A-CFTR (Homo sapiens, UniProt P13569, S182A); assay: Inside-out patch-clamp of CFTR currents in transfected CHO cells; format: cell-based
Summary of the method: (§1)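 CFTR construct and GFP plasmid cotransfected into CHO cells, held at 27°C for 2–6 d. Inside-out patches at room temperature, −30 mV, NMDG-Cl solutions at pH 7.4. Channels preactivated with 25 IU PKA plus 2 mM MgATP, then test compound (max 40 µM) applied in 2 mM ATP. ATP-subtracted steady-state currents normalized to the 3 µM response in the same patch. Hill fit with base 0 and maximum 1; EC50 ± SD of fit; 3–7 patches per point.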

[4] = biological target: WT-CFTR (Homo sapiens, UniProt P13569); assay: as above; format: cell-based
Chain of WT-CFTR (P13569 whole entry): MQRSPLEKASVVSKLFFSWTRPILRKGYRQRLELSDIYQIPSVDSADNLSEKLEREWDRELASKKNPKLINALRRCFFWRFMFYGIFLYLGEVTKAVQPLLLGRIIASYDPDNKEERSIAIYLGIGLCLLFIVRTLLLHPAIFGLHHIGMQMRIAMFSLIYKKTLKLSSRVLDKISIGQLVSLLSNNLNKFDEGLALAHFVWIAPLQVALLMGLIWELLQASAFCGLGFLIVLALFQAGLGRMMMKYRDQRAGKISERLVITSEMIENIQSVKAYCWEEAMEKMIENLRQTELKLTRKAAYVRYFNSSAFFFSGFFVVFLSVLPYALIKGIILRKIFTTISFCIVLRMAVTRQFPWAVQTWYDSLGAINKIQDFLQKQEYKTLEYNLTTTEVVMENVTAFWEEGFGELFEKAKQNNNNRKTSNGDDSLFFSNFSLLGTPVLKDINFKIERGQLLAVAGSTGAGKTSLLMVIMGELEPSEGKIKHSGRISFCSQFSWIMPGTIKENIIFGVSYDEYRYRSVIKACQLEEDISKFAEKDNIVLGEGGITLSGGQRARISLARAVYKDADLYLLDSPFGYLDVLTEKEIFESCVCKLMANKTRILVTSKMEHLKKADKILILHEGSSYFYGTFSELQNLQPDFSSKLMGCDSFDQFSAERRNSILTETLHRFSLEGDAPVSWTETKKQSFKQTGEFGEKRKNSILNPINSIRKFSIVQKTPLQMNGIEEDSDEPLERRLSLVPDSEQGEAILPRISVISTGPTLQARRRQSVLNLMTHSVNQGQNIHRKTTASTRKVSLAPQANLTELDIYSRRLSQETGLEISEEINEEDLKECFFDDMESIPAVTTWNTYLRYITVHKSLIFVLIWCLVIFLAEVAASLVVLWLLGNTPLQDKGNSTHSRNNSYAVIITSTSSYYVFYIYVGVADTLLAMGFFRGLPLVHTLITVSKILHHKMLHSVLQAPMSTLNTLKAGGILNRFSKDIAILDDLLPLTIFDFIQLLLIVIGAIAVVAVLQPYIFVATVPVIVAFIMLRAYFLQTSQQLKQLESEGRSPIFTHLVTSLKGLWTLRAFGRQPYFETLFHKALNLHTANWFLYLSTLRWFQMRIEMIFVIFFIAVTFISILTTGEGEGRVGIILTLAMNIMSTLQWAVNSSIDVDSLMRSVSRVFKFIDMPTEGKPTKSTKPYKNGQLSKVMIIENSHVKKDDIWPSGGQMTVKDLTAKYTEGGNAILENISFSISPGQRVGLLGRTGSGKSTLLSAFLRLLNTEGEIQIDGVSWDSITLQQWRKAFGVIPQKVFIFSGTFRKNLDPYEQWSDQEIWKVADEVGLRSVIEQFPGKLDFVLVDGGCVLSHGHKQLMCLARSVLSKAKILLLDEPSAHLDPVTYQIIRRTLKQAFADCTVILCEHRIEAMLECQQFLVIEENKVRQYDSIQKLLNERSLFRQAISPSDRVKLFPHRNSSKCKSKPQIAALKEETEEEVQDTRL
Summary of the method: as §1

[5] = biological target: N1138L/G551D-CFTR (Homo sapiens, UniProt P13569, G551D/N1138L); assay: as above; format: cell-based
Summary of the method: as §1

[6] = biological target: R347C-CFTR (Homo sapiens, UniProt P13569, R347C); assay: Inside-out patch-clamp of CFTR currents in transfected CHO cells; format: cell-based
Summary of the method: (§2)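 Channels in ATP exposed to test compound at pH 7.4; percent change of mean current scored. Perfusate then switched to pH 5.5, with or without prior compound exposure at pH 7.4. Fold increase taken as peak current at pH 5.5 divided by mean current at pH 7.4.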

[7] = biological target: R347D-CFTR (ΔR-CFTR background) (Homo sapiens, UniProt P13569, R347D); assay: as above; format: cell-based; details: pH 7.4
Summary of the method: as §2

[8] = biological target: D924N-CFTR (Homo sapiens, UniProt P13569, D924N); assay: Inside-out patch-clamp of CFTR currents in transfected CHO cells; format: cell-based
Summary of the method: as §1

[9] = biological target: F236A-CFTR (Homo sapiens, UniProt P13569, F236A); assay: as above; format: cell-based
Summary of the method: as §1

[10] = biological target: S1141R/G551D-CFTR (Homo sapiens, UniProt P13569, G551D/S1141R); assay: as above; format: cell-based
Summary of the method: as §1

[11] = biological target: K190A-CFTR (Homo sapiens, UniProt P13569, K190A); assay: as above; format: cell-based
Summary of the method: as §1

[12] = biological target: N1138F/G551D-CFTR (Homo sapiens, UniProt P13569, G551D/N1138F); assay: as above; format: cell-based
Summary of the method: as §1

[13] = biological target: S263A-CFTR (Homo sapiens, UniProt P13569, S263A); assay: as above; format: cell-based
Summary of the method: as §1

[14] = biological target: Y304A-CFTR (Homo sapiens, UniProt P13569, Y304A); assay: Inside-out patch-clamp of CFTR currents in transfected CHO cells; format: cell-based
Summary of the method: (§3)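 Relaxation assay: PKA-preactivated channels in 2 mM ATP at −30 mV exposed to test compound through a fast three-barrel perfusion system (dead time ∼30 ms). Current decay after sudden removal of 3 µM compound fitted with a single exponential to give relaxation time constant τ.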

[15] = biological target: WT zCFTR (zWT) (Danio rerio, UniProt Q1LX78); assay: Inside-out patch-clamp of CFTR currents in transfected CHO cells; format: cell-based, zebrafish; details: EC50 for GLPG1837, dose–response
Summary of the method: as §1

[16] = biological target: D993A-CFTR (Homo sapiens, UniProt P13569, D993A); assay: as above; format: cell-based
Chain of D993A-CFTR (P13569 whole entry D993A): as the sequence (P13569 whole entry) above, with D993A counted along it
Summary of the method: as §1

[17] = biological target: T1, G551D-CFTR (Homo sapiens, UniProt P13569, G551D); assay: as above; format: cell-based
Summary of the method: as §1

[18] = biological target: Q237A-CFTR (Homo sapiens, UniProt P13569, Q237A); assay: as above; format: cell-based
Summary of the method: as §1

[19] = biological target: D924E-CFTR (Homo sapiens, UniProt P13569, D924E); assay: as above; format: cell-based
Summary of the method: as §1

[20] = biological target: R347S-CFTR (ΔR-CFTR background) (Homo sapiens, UniProt P13569, R347S); assay: Inside-out patch-clamp of CFTR currents in transfected CHO cells; format: cell-based; details: pH 7.4
Summary of the method: as §2

[21] = biological target: F304Y-mCFTR (Mus musculus, UniProt P26361, F304Y); assay: Inside-out patch-clamp of CFTR currents in transfected CHO cells; format: cell-based
Summary of the method: as §1

[22] = biological target: F229A-CFTR (Homo sapiens, UniProt P13569, F229A); assay: as above; format: cell-based
Chain of F229A-CFTR (P13569 whole entry F229A): as the sequence (P13569 whole entry) above, with F229A counted along it
Summary of the method: as §1

[23] = biological target: S1141K/G551D-CFTR (Homo sapiens, UniProt P13569, G551D/S1141K); assay: as above; format: cell-based
Summary of the method: as §1

[24] = biological target: S364A-CFTR (Homo sapiens, UniProt P13569, S364A); assay: as above; format: cell-based
Summary of the method: as §1

[25] = biological target: T1, G551D-CFTR; details: ref Yeh et al., 2017, cited from earlier work
[26] = biological target: S1149A-CFTR (Homo sapiens, UniProt P13569, S1149A); assay: Inside-out patch-clamp of CFTR currents in transfected CHO cells; format: cell-based
Summary of the method: as §1

[27] = biological target: T360A-CFTR (Homo sapiens, UniProt P13569, T360A); assay: as above; format: cell-based
Summary of the method: as §1

[28] = biological target: S1141T/G551D-CFTR (Homo sapiens, UniProt P13569, G551D/S1141T); assay: as above; format: cell-based
Summary of the method: as §1

[29] = biological target: Y304F-CFTR (Homo sapiens, UniProt P13569, Y304F); assay: as above; format: cell-based
Summary of the method: as §1

[30] = biological target: F931A-CFTR (Homo sapiens, UniProt P13569, F931A); assay: as above; format: cell-based
Summary of the method: as §1

[31] = biological target: N1138Y/G551D-CFTR (Homo sapiens, UniProt P13569, G551D/N1138Y); assay: as above; format: cell-based
Summary of the method: as §1

[32] = biological target: Y304T-CFTR (Homo sapiens, UniProt P13569, Y304T); assay: Inside-out patch-clamp of CFTR currents in transfected CHO cells; format: cell-based
Summary of the method: as §3

[33] = biological target: D924A-CFTR (Homo sapiens, UniProt P13569, D924A); assay: Inside-out patch-clamp of CFTR currents in transfected CHO cells; format: cell-based
Summary of the method: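 No macroscopic currents were obtained, so single-channel recordings were used: less plasmid, recorded within 2 d, 4–5 MΩ pipettes, patch held at −50 mV. Channels activated with PKA plus ATP, then PKA removed in 2 mM ATP. Activity at 3 and 20 µM test compound compared with basal activity in 2 mM ATP.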

[34] = CHO, read-out: Efficacy (% increase) of currents by GLPG1837

Structure (SMILES): CC1(C)Cc2c(sc(NC(=O)c3ccn[nH]3)c2C(N)=O)C(C)(C)O1 [GLPG1837, N-(3-carbamoyl-5,5,7,7-tetramethyl-5,7-dihydro-4H-thieno[2,3-c]pyran-2-yl)-lH-pyrazole-5-carboxamide]
- Potentiation of currents by GLPG1837 [1]: does not potentiate
- Emax ([2]; CHO, read-out: Efficacy (% increase) of currents by GLPG1837, 30 µM ATP): 105 ± 12%
- EC50 ([2]; EC50 for GLPG1837, 30 µM ATP (Po ∼0.35)): 1300 ± 260 nM
- EC50 ([2]; EC50 for GLPG1837, 2 mM ATP): 400 ± 130 nM
- ΔΔG ([2]; GLPG1837, 30 µM ATP): -0.954 kcal/mol
- ΔΔG ([2]; GLPG1837, 2 mM ATP): -0.256 kcal/mol
- EC50 [3]: 220 ± 40 nM
- Emax [3, 34]: 138 ± 23%
- ΔΔG ([3]; GLPG1837, vs WT): 0.098 kcal/mol
- EC50 [4]: 260 ± 40 nM
- Hill coefficient of the GLPG1837 effect [4]: ≈ 1
- Emax [4, 34]: 115%
- Saturating concentration of GLPG1837 ([4]; continuous presence of ATP): 3 µM
- EC50 [5]: 80 ± 20 nM
- Emax [5, 34]: 253 ± 32%
- ΔΔG ([5]; GLPG1837, vs G551D): 1.96 kcal/mol
- Effect of GLPG1837 on currents ([6]; pH 5.5): effectively potentiates
- Percent of inhibition of currents by GLPG1837 ([6]; pH 7.4): 16 ± 3%
- Effect of GLPG1837 on currents [7]: no effect
- EC50 [8]: 2290 ± 780 nM
- ΔΔG ([8]; GLPG1837, vs WT): -1.29 kcal/mol
- Efficacy (% increase) of currents by GLPG1837 ([8]; maximal percent increase): 464 ± 73%
- EC50 [9]: 340 ± 140 nM
- Emax [9, 34]: 81 ± 14%
- ΔΔG ([9]; GLPG1837, vs WT): -0.16 kcal/mol
- EC50 [10]: 510 ± 130 nM
- ΔΔG ([10]; GLPG1837, vs G551D): 0.863 kcal/mol
- EC50 [11]: 80 ± 10 nM
- Emax [11, 34]: 61 ± 12%
- ΔΔG ([11]; GLPG1837, vs WT): 0.698 kcal/mol
- EC50 [12]: 160 ± 50 nM
- Emax [12, 34]: 666 ± 131%
- ΔΔG ([12]; GLPG1837, vs G551D): 1.55 kcal/mol
- EC50 [13]: 270 ± 50 nM
- Emax [13, 34]: 148 ± 18%
- ΔΔG ([13]; GLPG1837, vs WT): -0.022 kcal/mol
- EC50 [14]: > 3000 nM
- Emax [14, 34]: > 80%
- ΔΔG ([14]; GLPG1837, vs WT): <-1.45 kcal/mol
- Relaxation time constant upon removal of GLPG1837 ([14]; mean, n = 5): 3.6 ± 1.0 s and < 5 s
- EC50 [15]: 3900 ± 1700 nM
- EC50 [16]: 360 ± 40 nM
- Emax [16, 34]: 283 ± 47%
- ΔΔG ([16]; GLPG1837, vs WT): -0.194 kcal/mol
- EC50 [17]: 2190 ± 330 nM
- EC50 [18]: 920 ± 320 nM
- Emax [18, 34]: 615%
- ΔΔG ([18]; GLPG1837, vs WT): -0.748 kcal/mol
- EC50 [19]: 710 ± 70 nM
- Emax [19, 34]: 194 ± 8%
- ΔΔG ([19]; GLPG1837, vs WT): -0.595 kcal/mol
- Effect of GLPG1837 on currents [20]: no effect
- EC50 [21]: 680 ± 180 nM
- Potentiation of currents by GLPG1837 [21]: restores the potentiating effects; also recorded: Potentiation
- EC50 [22]: 460 ± 70 nM
- Emax [22, 34]: 135 ± 26%
- ΔΔG ([22]; GLPG1837, vs WT): -0.337 kcal/mol
- EC50 [23]: 260 ± 20 nM
- ΔΔG ([23]; GLPG1837, vs G551D): 1.26 kcal/mol
- EC50 [24]: 180 ± 10 nM
- Emax [24, 34]: 126 ± 5%
- Maximal fold increase of currents by GLPG1837 relative to WT-CFTR ([25]; greater than WT-CFTR): 20 fold
- Apparent affinity for GLPG1837 relative to WT-CFTR ([25]; lower than on WT-CFTR): 10 fold
- EC50 [26]: 160 ± 30 nM
- Emax [26, 34]: 139 ± 36%
- ΔΔG ([26]; GLPG1837, vs WT): 0.287 kcal/mol
- EC50 [27]: 120 ± 10 nM
- Emax [27, 34]: 120 ± 38%
- ΔΔG ([27]; GLPG1837, vs WT): 0.459 kcal/mol
- EC50 [28]: 1740 ± 310 nM
- ΔΔG ([28]; GLPG1837, vs G551D): 0.136 kcal/mol
- EC50 [29]: 2280 ± 340 nM
- Emax [29, 34]: 82 ± 12%
- ΔΔG ([29]; GLPG1837, vs WT): -1.29 kcal/mol
- Relaxation time constant upon removal of GLPG1837 ([29]; mean, n = 5): 5.5 ± 1.3
- EC50 [30]: 1140 ± 260 nM
- Emax [30, 34]: 83 ± 12%
- EC50 [31]: 400 ± 100 nM
- ΔΔG ([31]; GLPG1837, vs G551D): 1.01 kcal/mol
- EC50 [32]: > 3000 nM
- Emax [32, 34]: > 101%
- ΔΔG ([32]; GLPG1837, vs WT): <-1.45 kcal/mol
- Relaxation time constant upon removal of GLPG1837 ([32]; mean, n = 5): 4.7 ± 0.8 s and < 5 s
- Decrease of apparent affinity for GLPG1837 vs WT-CFTR [33]: ≥ 10 fold
- EC50 [33]: > 3000 nM
- Potentiating effect of GLPG1837 ([33]; 3 µM GLPG1837, microscopic recording): barely discerned any potentiating effects
- ΔΔG ([33]; GLPG1837, −RTln(EC50 mutant/EC50 WT)): <-1.45 kcal/mol
